Yeast eIF2B – modulators of yeast eIF2B activity; S. cerevisiae eIF2B-epsilon R284H, GCN4-lacZ luminescence; inhibition, % at 25 µM (by protocol); 27,000 compounds, 0.91% hits;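 active = mutant luminescence inhibited past about 50% while wild type luminescence and mutant growth stay under set limits, limit read from the data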
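Times: 16 h growth with compound at 30 °C, 90 min Beta-Glo step; Assay system: yeast eIF2B-epsilon R284H mutant carrying GCN4–beta-galactosidase fusion; Measure: % inhibition of reporter signal and growth versus controls; Dosing: one concentration, 25 µM, 0.25% DMSO; Buffer or medium: YPD yeast growth medium; Measured by: Beta-Glo luminescence plus absorbance at 595 nm.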
Yeast growth tox – Compounds toxic to wild-type S. cerevisiae growth; A595 turbidity, 16 h; growth inhibition, % at 25 µM (by protocol); 30,000 compounds, 0.3% hits; AID 685;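 active = mutant and wild-type yeast strains alike exhibit over 30% growth inhibition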;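 also: 0% = untreated cell controls and 100% = YPD media blanks without cells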
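Test system: Wild-type and eIF2Bepsilon-R284H mutant S. cerevisiae, screened separately | Dosing: Single 25 µM compound dose in 0.2% DMSO | Schedule: 16 h compound exposure during growth at 30 °C | Detection: A595 turbidity | Evaluation: Growth inhibition (%) versus cell controls and blanks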
* = called active by the depositor; x = not tested or not shown. Only some compounds are listed: those with a hit (about 1% of all), similar ones and a draw of the others.

SMILES | Yeast eIF2B | Yeast growth tox
COP(=O)(OC)C1(Nc2ccc(C)cc2)CCCCC1 | 24.1 | 49.2*
COc1ccc(N=C2SCCCN2C)cc1 | 23.7 | 9.3
CCCCN1C(=O)C(C2c3ccccc3C(=O)N2Cc2ccccc2)C(=O)NC1=S (configuration not stated) | x | 21.3
CCN1C(=O)c2ccccc2Sc2ccc(C(=O)N3CCC4(CC3)OCCO4)cc21 | 27.0 | -17.5
COc1ccccc1N(CC(=O)NC1CCCC1)C(=O)c1cnn(C(C)C)c1 | x | -3.5
CN(Cc1ccccc1)C(=C(Cl)Cl)/C(=C1/NCCN1Cc1ccc(Cl)nc1)[N+](=O)[O-] | 28.7 | 13.5
CN(C)P(=O)(C(Cl)=C(N1CCCCC1)N1CCCCC1)N(C)C | 58.4* | -2.0
CN1C(=O)c2ccccc2Sc2ccc(C(=O)N3CCC4(CC3)OCCO4)cc21 | 63.1* | 7.5
COc1ccc(/C=C2/C(=O)NC(=O)N(C3CCCCC3)C2=O)cc1CSc1ccccn1 | x | 4.3
CC(=NCc1cccnc1)c1c(O)n(-c2ccccc2)c(=O)[nH]c1=O | 6.1 | 1.0
COCCn1c(-c2ccccc2)cc(C(=O)O)c1C | 50.8* | -7.3
CCCn1ncc(C(=O)O)c1C | x | -16.2
